Experimental data as given in ChEMBL document CHEMBL3259537, “Design of a truncated cardiotoxin-I analogue with potent insulinotropic activity” (J Med Chem, 2014).
Calls of active or inactive are those of the source. The rule behind the calls is not given here.

Columns and labels:
INS-1E [1] = assay: Inhibition of [86]-Rb+-efflux in rat INS-1E cells at 10^8 to 10'6 M incubated for 30 mins followed by high-phosphate buffer addition by scintillation counting analysis; assay type: functional, cell-based; conditions: in the assay text read “high-potassium” for “high-phosphate”
Method in brief: (§1)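 INS-1E cells (2×10^5/well) were loaded overnight at 37 °C with 86RbCl (0.02 µCi/mL) in medium. They were then incubated 30 min at 37 °C in low-K buffer (4.6 mM KCl, pH 7.4) ± peptide, switched to high-K buffer (140 mM KCl) ± peptide, and efflux was followed over time by scintillation counting. Efflux is % of total 86Rb+ (medium plus cells); IC50 values are from three independent experiments in triplicate.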

[2] = Induction of intracellular calcium release in rat INS-1E cells by fluorescence assay; assay type: functional, cell-based
Method in brief: (§2)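 INS-1E cells were harvested by scraping (5×10^5 cells/mL) and loaded 30 min at 37 °C with 4 μM Fura-2-AM plus 2.5 mM probenecid in KRBH (10 mM glucose, pH 7.4). After washing, 20000 cells/well were read immediately after peptide addition (10^-12–10^-5 M range) at excitation 340/380 nm, emission 495 nm. [Ca2+]i was calculated by the Grynkiewicz equation (Kd 225 nM).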

[3] = Cytotoxicity against rat INS-1E cells by LDH assay; assay type: cell-based
Method in brief: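 INS-1E cells were seeded at 2×10^4 cells/well and grown 24 h at 37 °C, then exposed to increasing peptide concentrations in serum-free medium. LDH released into the medium from dead cells was measured with a commercial kit and expressed as % of maximum LDH release after cell lysis.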

INS-1E [4] = assay: Induction of intracellular calcium release in rat INS-1E cells at 10^-6 M by fluorescence assay; assay type: functional, cell-based; method in brief: as §2
INS-1E [5] = assay: Insulinotropic activity in rat INS-1E cells assessed as insulin exocytosis at 10^-6 M after 2 hrs by RIA; assay type: functional, cell-based
Method in brief: (§3)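 INS-1E cells (2×10^5/well) were seeded 2 days before use. They were starved 2 h in glucose-free KRBH with 0.1% BSA, washed, and held another 30 min at 37 °C. Cells were then incubated 2 h at 37 °C with peptide, with 20 mM glucose or without glucose. Secreted insulin in the medium was measured by RIA against a rat insulin standard.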

INS-1E [6] = assay: Insulinotropic activity in rat INS-1E cells assessed as insulin exocytosis after 2 hrs by RIA in presence of glucose; assay type: functional, cell-based; method in brief: as §3
INS-1E [7] = assay: Insulinotropic activity in rat INS-1E cells assessed as insulin exocytosis after 2 hrs by RIA in presence of adenylyl cyclase inhibitor 2',5'-dideoxy-adenosine; assay type: functional, cell-based
Method in brief: (§4)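 INS-1E cells (2×10^5/well) were pretreated 30 min with H89 (40 μM) or 2',5'-dideoxyadenosine (50 μM). They were then starved 2 h plus 30 min in glucose-free KRBH/0.1% BSA and incubated 2 h at 37 °C with peptide ± 20 mM glucose. Insulin in the medium was quantified by RIA against a rat insulin standard.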

INS-1E [8] = assay: Insulinotropic activity in rat INS-1E cells assessed as insulin exocytosis after 2 hrs by RIA in presence of PKA inhibitor H89; assay type: functional, cell-based; method in brief: as §4
INS-1E [9] = assay: Insulinotropic activity in rat INS-1E cells assessed as insulin exocytosis after 2 hrs by RIA in presence of Ca2+ channel blocker nifedipine; assay type: functional, cell-based; method in brief: as §3
INS-1E [10] = assay: Effect on NGF-induced intracellular calcium release in rat INS-1E cells at 10^-9 M by fluorescence assay; assay type: functional, cell-based
INS-1E [11] = assay: Effect on NGF-induced intracellular calcium release in rat INS-1E cells at 10^-8 to 10^-5 M by fluorescence assay; assay type: functional, cell-based
INS-1E [12] = assay: Insulinotropic activity in rat INS-1E cells assessed as insulin exocytosis after 2 hrs by RIA in presence of K-ATP channel opener diazoxide; assay type: functional, cell-based; method in brief: as §3
INS-1E [13] = assay: Insulinotropic activity in rat INS-1E cells assessed as insulin exocytosis after 2 hrs by RIA in presence of ATP depletor 2-deoxy-D-glucose; assay type: functional, cell-based; method in brief: as §3
Aorta = assay: Induction of rat aortic ring contraction at 10'5 M; assay type: functional, tissue-based
INS-1E [14] = assay: Inhibition of [86]-Rb+-efflux in rat INS-1E cells incubated for 30 mins followed by high-phosphate buffer addition by scintillation counting analysis; assay type: functional, cell-based; conditions: in the assay text read “high-potassium” for “high-phosphate”; method in brief: as §1

Structure (SMILES)	inhibition (INS-1E [1])	EC50 [2] [nM]	Activity [3]	Activity (INS-1E [4])	Activity (INS-1E [5])	Activity (INS-1E [6])	Activity (INS-1E [7])	Activity (INS-1E [8])	Activity (INS-1E [9])	Activity (INS-1E [10])	Activity (INS-1E [11])	Activity (INS-1E [12])	Activity (INS-1E [13])	Activity (Aorta)	Activity (INS-1E [14])
CN(CCc1ccc(Cl)c(Cl)c1)CC(O)COc1ccc(NS(C)(=O)=O)cc1 (stereo unspecified)	Active	–	–	–	–	–	–	–	–	–	–	–	–	–	–
CC(C)C[C@@H]1NC(=O)[C@H](CO)NC(=O)[C@H](CC(N)=O)NC(=O)[C@H](CCCCN)NC(=O)[C@@H]2CCCN2C(=O)[C@@H](NC(=O)[C@@H](N)C(C)C)CSSC[C@@H](C(=O)N[C@H]2CSSC[C@H](C(=O)N[C@@H](CC(N)=O)C(=O)O)NC(=O)[C@H](CCCNC(=N)N)NC(=O)[C@H](CC(=O)O)NC(=O)[C@H]([C@@H](C)O)NC(=O)[C@H](CC(N)=O)NC2=O)NC(=O)[C@H](C(C)C)NC(=O)[C@H](Cc2ccc(O)cc2)NC(=O)[C@H](CCCCN)NC(=O)[C@H](C(C)C)NC(=O)[C@H](CC(C)C)NC1=O	–	2.14	Non-toxic	–	–	–	–	–	–	–	–	–	–	–	–
CC(C)C[C@@H]1NC(=O)[C@H](CO)NC(=O)[C@H](CC(N)=O)NC(=O)[C@H](CCCCN)NC(=O)[C@@H]2CCCN2C(=O)[C@@H](NC(=O)[C@@H](N)C(C)C)CSSC[C@@H](C(=O)N[C@H]2CSSC[C@H](C(=O)N[C@@H](CC(N)=O)C(=O)O)NC(=O)[C@H](CCCNC(=N)N)NC(=O)[C@H](CC(=O)O)NC(=O)[C@H]([C@@H](C)O)NC(=O)[C@H](CC(N)=O)NC2=O)NC(=O)[C@H](CCCCN)NC(=O)[C@H](Cc2ccc(O)cc2)NC(=O)[C@H](CCCCN)NC(=O)[C@H](C(C)C)NC(=O)[C@H](CC(C)C)NC1=O	–	–	Non-toxic	Active	Active	Dose-dependent effect	Dose-dependent effect	Dose-dependent effect	inactive	inactive	Active	Active	Active	inactive	Dose-dependent effect
